We go through 6 compounds from ChEMBL document CHEMBL3259586, “Localization and interaction of hydroxyflavones with lipid bilayer model membranes: a study using DSC and multinuclear NMR” (Eur J Med Chem, 2014).

Broadly, the IC50 is the concentration needed to halve the response being measured.

For assay [1], the system named is Lipid bilayer. Description: Binding affinity to DPPC lipid bilayer assessed as melting temperature at 1:20 drug to DPPC molar ratio by differential scanning calorimetric analysis. Summed up: (§1)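 DPPC multilamellar vesicles made from chloroform lipid solution, lipid held at 50 mM, drug/lipid molar ratios 1:20 to 1:2; DSC heating scans give pretransition (Tp) and main transition (Tm) temperatures; repeat scans of the same samples.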
On the technique in general: Differential scanning calorimetry records heat flow against a reference as temperature is scanned.

In assay [2] the test system is Lipid bilayer. Description: Binding affinity to DPPC lipid bilayer assessed as decrease in melting temperature by differential scanning calorimetric analysis. The method in brief: as §1
For assay [3], the system named is Lipid bilayer. Description: Binding affinity to unilamellar vesicles of DPPC in D2O at 1:5 drug to lipid molar ratio at 323 K by [1H]-NMR spectroscopic analysis. Summed up: (§2)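 Lipid held at 100 mM for NMR samples with flavone at 10 to 50 mM; multilamellar vesicles from chloroform-dissolved DPPC; unilamellar vesicles made by sonicating lipid dispersions at 50% duty cycle until optically clear.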

Assay [4] deals with MCF7. Description: Antiproliferative activity against human MCF7 cells assessed as cell growth at 10^-4 ug/ml after 48 hrs by sulforhodamine B assay relative to control. Format: functional. Particulars: MCF7, 48 h, read-out: Activity. The method in brief: (§3)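 Sulforhodamine B assay; cells grown in RPMI 1640 with 10% fetal bovine serum and 2 mM L-glutamine; compounds dissolved in DMSO, diluted into culture medium; incubated 48 h under standard conditions; percent growth inhibition calculated.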
(Sulforhodamine B stains cellular protein and so reports cell mass.)

The nature of assay [5]: Binding affinity to multilamellar vesicles after 2 hrs by centrifugation method.
In assay [6] the test system is K562. Description: Antiproliferative activity against human K562 cells assessed as cell growth at 10^-4 ug/ml after 48 hrs by sulforhodamine B assay relative to control. Format: functional. The note with it: K562, 48 h, read-out: Activity. The method in brief:
as §3

Assay [7] deals with Lipid bilayer. Description: Binding affinity to DPPC lipid bilayer assessed as melting temperature at 1:5 drug to DPPC molar ratio by differential scanning calorimetric analysis. Summed up:
as §1

Assay [8] relates to Lipid bilayer. Description: Binding affinity to DPPC lipid bilayer assessed as pre-transition temperature at 1:20 drug to DPPC molar ratio by differential scanning calorimetric analysis. Summed up:
as §1

The test system of assay [9] is HepG2. Description: Antiproliferative activity against human HepG2 cells assessed as cell growth at 10^-4 ug/ml after 48 hrs by sulforhodamine B assay relative to control. In kind it is functional. Particulars: HepG2, 48 h, read-out: Activity. Summed up:
as §3

Assay [10] relates to Lipid bilayer. Description: Binding affinity to DPPC lipid bilayer assessed as melting temperature at 1:10 drug to DPPC molar ratio by differential scanning calorimetric analysis. The method in brief: as §1
Assay [11] deals with Radical scavenging activity. Description: Antioxidant activity assessed as DPPH radical scavenging activity after 30 mins. Format: functional. The method in brief:
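Test compounds at varied concentrations added to methanolic DPPH with 0.1 M Tris-HCl buffer; absorbance read at 517 nm after 30 min incubation; IC50 read graphically from dose-response curves; at least three experiments.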
On the technique in general: DPPH is a stable violet radical that fades when it is reduced.

Assay [12] relates to Lipid bilayer. Description: Binding affinity to DPPC lipid bilayer assessed as pre-transition temperature at 1:10 drug to DPPC molar ratio by differential scanning calorimetric analysis. Summed up:
as §1

For assay [13], the system named is Lipid bilayer. Description: Binding affinity to DPPC lipid bilayer assessed as pre-transition temperature at 1:5 drug to DPPC molar ratio by differential scanning calorimetric analysis. Summed up: as §1
The subject of assay [14] is Lipid bilayer. Description: Binding affinity to DPPC lipid bilayer assessed as pre-transition temperature at 1:2 drug to DPPC molar ratio by differential scanning calorimetric analysis. Summed up:
as §1

Assay [15] can be described thus: Binding affinity to multilamellar vesicles of DPPC assessed as increase in chemical shift anisotropy at 323 K by [31P]-NMR spectroscopic analysis. Summed up: as §2
The subject of assay [16] is Lipid bilayer. Description: Binding affinity to unilamellar vesicles of DPPC in D2O at 1:5 drug to lipid molar ratio at 323 K by [13C]-NMR spectroscopic analysis. Summed up:
as §2

In assay [17] the test system is Lipid bilayer. Description: Binding affinity to DPPC lipid bilayer assessed as melting temperature at 1:2 drug to DPPC molar ratio by differential scanning calorimetric analysis. Summed up: as §1
Assay [18] is described as follows: Binding affinity to multilamellar vesicles by NMR titration method. The method in brief:
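NMR titration with drug held at 10 mM and lipid varied 1-10 mM; lipid stock in D2O, drug stock in methanol, both diluted; TSP added as reference; fraction bound derived from chemical shift changes.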

For assay [19], the system named is Lipid bilayer. Description: Binding affinity to unilamellar vesicles of DPPC in D2O at 1:5 drug to lipid molar ratio at 323 K by 2D-NOESY spectroscopic analysis. The method in brief:
as §2

Assay [20] can be described thus: Binding affinity to multilamellar vesicles of DPPC at 1:10 to 1:2 drug to lipid molar ratio at 323 K by [31P]-NMR spectroscopic analysis. Summed up: as §2
The nature of assay [21]: Binding affinity to multilamellar vesicles at 100 uM after 2 hrs by centrifugation method relative to control.

SMILES strings stand for the structures. ≈ marks a conversion by molar mass, not a printed value. Calls of active or inactive are those of the source. The calls are words filed in the database; no cut-off is given here.

Take `O=c1cc(-c2ccccc2)oc2cccc(O)c12` [5-HYDROXYFLAVONE]: the Tm is 41.1 °C in [1], 40.6 °C in assay [7], 40.7 °C in assay [10] and 39.6 °C in [17]. In addition, the Activity result in assay [2] and in assay [15] was “Dose-dependent effect” in each case. Moreover, the result in [3] and in assay [16] was Active. In addition, the growth at 0.0001 µg/mL in assay [4] was found to be 28.6%; in assay [6], 26.7%; in assay [9], 88.8%. Moreover, the Kapp was 313 M⁻¹ in [5] and 229 M⁻¹ in assay [18]. Also, the T stood at 32.3 °C in assay [8], 32 °C in [12], 32 °C in assay [13] and 30.3 °C in assay [14]. For the same compound, the IC50 in assay [11] is 23.8 µg/mL (≈ 99.9 µM).

Consider `O=c1cc(-c2ccccc2)oc2ccc(O)cc12` [6-HYDROXYFLAVONE], for which the Tm worked out at 37.4 °C in assay [1], 37.1 °C in [7], 37.3 °C in assay [10] and 36.9 °C in assay [17]. Moreover, the Activity entry in [2] was “Dose-dependent effect”. Besides, the result in assay [3], in [19], in assay [20] and in [16] was Active. Moreover, the results for the growth at 0.0001 µg/mL in [4], in [6] and in assay [9] were 28.8%, 13.3% and 82.8%, respectively. The Kapp was 800 M⁻¹ in [5] and 572 M⁻¹ in assay [18]. Also, the half-inhibitory concentration (IC50) in assay [11] turned out to be 22.1 µg/mL (≈ 92.8 µM).

Regarding `O=c1cc(-c2ccccc2)oc2cc(O)ccc12` [7-HYDROXYFLAVONE], the Tm in assay [1] was 40.7 °C; in [7] it was 40.4 °C; in assay [10], 40.5 °C; in assay [17] it was 39.8 °C. The Activity entry in assay [2] and in assay [15] was “Dose-dependent effect” in each case. Also, the result in [3] and in [16] was Active. In addition, the growth at 0.0001 µg/mL in assay [4] worked out at 26.6%; in assay [6] it was 22.3%; in [9], 98.8%. Moreover, the Kapp in [5] amounted to 450 M⁻¹; in assay [18], 311 M⁻¹. The values for the T in assay [8], in [12] and in assay [14] were 31.9 °C, 31.8 °C and 27.4 °C, respectively. In addition, the IC50 in assay [11] turned out to be 24.2 µg/mL (≈ 102 µM).

In the case of `O=c1cc(-c2ccccc2)oc2cc(O)c(O)c(O)c12` [BAICALEIN], the Tm in assay [1] was 40.4 °C; in assay [7] it was 40.6 °C; in assay [10], 39.7 °C; in assay [17], 40.9 °C. In addition, the Activity entry in [2] was “Dose-dependent effect”. Besides, the result in assay [3], in assay [19], in assay [20] and in assay [16] was Active. Besides, the growth at 0.0001 µg/mL was -8.9% in assay [4], 16.7% in [6] and 70.6% in assay [9]. In addition, the results for the Kapp in assay [5] and in assay [18] were 252 M⁻¹ and 215 M⁻¹, respectively. The T in assay [8] was found to be 32.1 °C; in assay [12] it was 30.2 °C; in [13], 32.9 °C; in assay [14] it was 33.8 °C. Further, the IC50 in [11] is 18.2 µg/mL (≈ 67.3 µM).

Consider `O=c1cc(-c2ccccc2)oc2cc(O)cc(O)c12` [CHRYSIN], for which the Tm in assay [1] was found to be 40.6 °C; in assay [7], 39.9 °C; in assay [10], 39.8 °C; in assay [17], 40.1 °C. Further, the Activity result in [2] was “Dose-dependent effect”. For the same compound, the outcome in [3], in assay [20] and in [16] was Active. Further, the growth at 0.0001 µg/mL in assay [4] was found to be 25.9%; in [6], 38.3%; in [9], 76.7%. In addition, the Kapp in assay [5] turned out to be 759 M⁻¹; in [18] it was 532 M⁻¹. Further, the T in assay [8] is 31 °C; in assay [12] it was 30.4 °C; in assay [13], 30.5 °C; in assay [14] it was 31.6 °C. Also, in [11], the concentration for half-maximal inhibition (IC50) came out at 20.4 µg/mL (≈ 80.2 µM).

As for `O=c1cc(-c2ccccc2)oc2ccccc12` [FLAVONE], the Tm in assay [1] stood at 37.2 °C; in assay [7] it was 36.4 °C; in assay [10], 36.7 °C; in [17] it was 36.3 °C. Besides, the Activity result was “Dose-dependent effect” in assay [2] and 80% in assay [21]. Moreover, the result in assay [3], in assay [20] and in assay [16] was Active. Further, the growth at 0.0001 µg/mL in assay [4] is 50.3%; in assay [6] it was 56.8%; in assay [9], -7.6%. In addition, the Kapp in [5] amounted to 19600 M⁻¹; in assay [18], 1820 M⁻¹. The IC50 in assay [11] is greater than 100 µg/mL.
